# Screening data deposited in PubChem by several laboratories.
# The entries come from a sample that favours hits as a whole.
# CHOP UPR activ – activators of apoptotic arm of unfolded protein response (CHOP) | 330,000 tested, 0.34% active | CHO-CHOP luciferase reporter, UPR activation, luminescence; percent of tunicamycin response over DMSO baseline | activation, % at 10 µM;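 active means at 10 µM dose, activation of 40% or more, normalized to positive control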;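 further: 100% = tunicamycin at 10 µg/mL and 0% = DMSO alone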
#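 System: CHO-CHOP luciferase reporter cell line | Buffer or medium: F12 medium containing 10% fetal bovine serum | Doses: One dose, 10 µM in 0.5% DMSO | Times: 6 h compound exposure at 37 °C after overnight seeding | Signal: Luciferase luminescence | Read-out: % activation vs tunicamycin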
# XBP1 UPR activ – adaptive UPR (XBP1) activation. CHO-XBP1 luciferase reporter, IRE1-XBP1 UPR activation, luminescence; percent of tunicamycin response, DMSO as zero. activation, % at 20 µM. 330,000 tested, 0.33% active. AID 463104;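 active means versus positive control, 20 µM dose yields 30% or more activation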;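 further: 100% = tunicamycin at 10 µg/mL and 0% = DMSO only wells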
#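 Material: CHO-XBP1 cells stably carrying IRE1-XBP1-driven luciferase reporter / Amount: 1000 cells per well / Compound: 20 µM, 1% DMSO / Times: 6 h treatment, 37 °C / Detection: luciferase luminescence / Measure: % activation of reporter signal versus tunicamycin and DMSO controls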
# Jurkat NFkB inh – inhibitors of the PMA/ionomycin-induced NF-kB reporter in Jurkat cells; PMA/ionomycin-induced NF-kB luciferase reporter, luminescence; inhibition, % at 4 µM; 330,000 tested, 0.53% active; in the data active means inhibition above about 50%
# 697 NFkB inh – inhibitors of the PMA/ionomycin-induced NF-kB reporter in 697 B cells. AID 435022. 330,000 tested, 0.33% active. 697 B-cell NF-kB luciferase reporter, 16 h. inhibition, % at 4 µM; in the data active means inhibition above about 35%
# CHOP inh – CHOP inhibition in unfolded protein response; inhibition, % at 10 µM; 220,000 tested, 3.8% active; CHO-K1 CHOP-promoter luciferase, tunicamycin-induced, 15-18 h;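 active means compounds that reduced the stress-induced luciferase reporter signal by more than about 70% of percent inhibition, limit read from the data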;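 further: 0% = tunicamycin plus vehicle and 100% = wells without tunicamycin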
# CHOP inh conf – confirmation of CHOP induction inhibitors; CHO-CHOP promoter luciferase reporter, tunicamycin-induced, luminescence; AID 504437; 2,100 tested, 45% active; inhibition, % at 10 µM; shares compounds with CHOP inh;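 active means mean of three repeat readings of reporter signal inhibition above a set limit, cut at about 70% in these data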;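 further: 0% = tunicamycin plus vehicle and 100% = wells lacking tunicamycin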
# The depositor's hits bear a star; x = no result shown; ! = not confirmed by another sample.
SMILES,CHOP UPR activ,XBP1 UPR activ,Jurkat NFkB inh,697 NFkB inh,CHOP inh,CHOP inh conf
S=C(Nc1ccc(Cl)c(Cl)c1)NC1CCCCC1,2.6,2.5,-15.5,-8.6,103.3*,23.5
CCc1nc2ccccc2c(C(=O)OCc2nc3ccccc3c(=O)[nH]2)c1C,-0.9,3.2,6.4,-11.1,x,x
CCCCCCCCNCCS(=O)(=O)NN1CCOCC1,0.9,4.1,x,-4.4,x,x
O=C(NNS(=O)(=O)c1ccccc1)c1cccc([N+](=O)[O-])c1,3.2,-3.1,8.5,16.2,x,x
COc1ccccc1N(CC(=O)Nc1ccc2c(c1)OCCO2)S(=O)(=O)c1ccc(C)cc1,-2.2,-6.9,-1.0,-8.8,x,x
CCc1ccc(C(=O)/C=C/c2ccc([N+](=O)[O-])o2)cc1,-2.3,-3.4,12.6,11.2,105.7*,139.8*
CC(C)(C)c1ccc(C(=O)NC(=S)NNC(=O)c2cccs2)cc1,x,x,x,x,107.4*,133.7*
CCOc1ccc(-n2c(SCC(=O)Nc3ccc(Br)cc3)nc3n[nH]c(C)c3c2=N)cc1,11.6,-0.9,28.2,18.5,103.4*,107.6*
CC1=CC(C)(C)N(C(=O)c2ccc(F)cc2)c2cc3c(cc21)OCO3,-3.9,8.8,-3.4,19.6,98.0*,71.1*
O=C(C[C@@H]1C/C=C/CC[C@@H](Cc2ccc(F)cc2)C(=O)O[C@H](c2ccccc2)CNC1=O)NCCO,0.0,0.8,-3.0,8.0,x,x
O=C1CN(C(=O)COc2ccc(Cl)c(Cl)c2)c2ccccc2N1,0.2,-1.8,15.3,14.0,x,x
Cc1oc(=O)c(NC(=O)c2ccc(Cl)cc2)cc1C(=O)c1ccccc1,14.1,10.9,-3.3,-50.2,106.3*,23.3
NC(=O)c1c(NC(=O)c2ccco2)sc2c1CCC2,6.0,3.6,-89.3,-87.8,-21.7,x
COC(=O)N/N=C\c1cc2c(cc1Br)OCO2,0.8,-1.9,-14.8,-2.6,26.2,x
CC1=C(C(=O)Nc2ccc(C)cc2C)C(c2cccc([N+](=O)[O-])c2)n2nc(C(=O)OC(C)C)nc2N1 (configuration not stated),-0.5,-1.1,-62.6,-132.6,26.9,x
Cc1cccc(C)c1NC(=O)COc1ccccc1C(=O)Nc1ccc(Br)cn1,2.3,3.4,2.2,11.2,106.3*,101.5*
CC1CC(C)CN(C(=O)c2cccc(S(=O)(=O)N(C)c3ccccc3)c2)C1 (configuration not stated),0.2,-0.8,6.5,-32.3,x,x
Cc1ccn2c(=O)nc(SCC(=O)NCc3ccccc3Cl)nc2c1,0.6,-1.1,-5.5,11.5,x,x
CCc1ccc2c(c1)/C(=C/C(=O)c1cccs1)C(=O)N2,-6.7,-8.9,-7.4,-21.9,108.7*,-22.5
Cc1ccc(NCc2n[nH]c(=S)n2Cc2ccccc2)cc1Cl,x,x,x,x,99.8*,-44.6
Cc1ccc(Cl)cc1NC(=O)CCC(=O)Nc1cc(Cl)ccc1C,-0.6,2.7,0.5,9.0,100.3*,-14.7
Cc1ccccc1CS(=O)(=O)c1nnc([C@H](CC(C)C)NC(=O)OC(C)(C)C)o1,-9.1,-6.3,29.9,-34.1,107.5*,122.8*
CCN(CC)CCOC(=O)c1ccc(N/C=C(/C#N)c2nc(-c3cccc(OC)c3)cs2)cc1,1.6,-0.9,-2.1,-23.5,104.7*,79.5*
Cc1ccc(C2=NN(S(=O)(=O)c3ccccc3)C(c3ccccc3O)C2)cc1 (configuration not stated),x,x,x,x,105.6*,38.5
CC(=O)c1ccc(N=Nc2ccc(N(C)C)cc2)cc1,-5.4,-2.5,-79.8,-182.1,46.2,x
SMILES,CHOP UPR activ,XBP1 UPR activ,Jurkat NFkB inh,697 NFkB inh,CHOP inh,CHOP inh conf
COc1ccc(/C=N/n2c(N)nc(-c3ccccc3)c2-c2ccccc2)cc1,1.8,-0.1,24.8,-23.3,104.4*,51.8
Clc1ccc(Cn2cc(/C=N/n3cnnc3)c3ccccc32)c(Cl)c1,-0.3,1.3,2.9,-1.6,108.0*,48.8
CCOC(=O)C(C)Oc1cccc2c(=O)n(CC(=O)Nc3ccc(OCC)cc3)ccc12 (configuration not stated),-2.2,-2.3,8.0,1.4,105.8*,61.1
O=C1C2=C(NC(=S)NC2c2ccc(Cl)cc2)NC(c2ccc(Cl)cc2)N1c1ccc(Cl)cc1 (configuration not stated),3.9,8.9,-7.9,-10.2,98.0*,53.0
O=C(CNC(=O)C1CCCCC1)OCn1nnc2ccccc2c1=O,0.8,-2.1,-2.9,-6.1,36.3,x
O=C(Nc1ccc(-c2nc3ccccc3o2)cc1)c1ccc(N2CCOCC2)c([N+](=O)[O-])c1,-6.2,-5.8,4.6,-113.9,101.0*,114.3*
CNc1nc(N/N=C/c2cc3c(cc2[N+](=O)[O-])OCO3)nc(Nc2ccccc2)n1,2.0,7.6,-13.6,-18.5,105.8*,24.9
O=C1CS/C(=N/N=C/c2ccco2)N1Cc1ccc(F)cc1,0.5,3.7,7.0,6.9,18.6,x
CN(CC(=O)Nc1ccc(OC(F)(F)F)cc1)C1CCCCC1,0.0,1.8,1.5,25.6,45.2,x
O=C(O)c1ccc2c(c1)C(=O)N(CCC1=CCCCC1)C2=O,-0.5,-1.6,5.8,-6.4,-3.6,x
CC(C)c1ccc(O)c(NC(=O)c2ncn[nH]2)c1,-3.1,-0.2,-8.3,1.9,6.1,x
CC(C)(CNc1ccc([N+](=O)[O-])cc1Cl)N1CCOCC1,-0.1,-1.0,6.5,6.3,x,x
Cc1ccc(-c2csc3nc4c5ccccc5c(NCCCN(C)C)nn4c(=O)c23)cc1,1.9,12.6,6.7,-15.7,101.5*,-305.2
O=C(COc1ccccc1)Nc1sc2c(c1C(=O)NCc1cccnc1)CCCC2,5.0,1.3,-23.0,-7.9,97.7*,-55.5
Cc1nc(-c2c(C(F)(F)F)noc2-c2ccc(O)cc2O)cs1,-0.8,-2.4,14.1,-20.1,53.9,x
CC(C)Nc1oc(-c2cccc3ccccc23)nc1C#N,2.6,15.7,-31.0,-48.5,100.4*,19.2
Nc1cccc(Nc2nc(OC(C(F)(F)F)C(F)(F)F)nc(OC(C(F)(F)F)C(F)(F)F)n2)c1,-1.7,2.7,-5.5,13.8,100.0*,117.1*
Cc1c(C#N)c(NC(=O)c2cccc(Cl)c2)n(Cc2ccccc2)c1C,-2.7,-2.9,13.9,18.4,27.4,x
COc1cccc(/C=C/C(=O)OCC(=O)NC(=O)NC2CCCCC2)c1,1.0,0.0,8.0,18.3,x,x
CCOC(=O)/C=C/c1ccc2c(c1)S(=O)(=O)N(c1cccc(OC)c1)[C@H]2CC(=O)OCC,0.0,-2.5,-24.2,5.3,x,x
N#Cc1c(N)nc(SCC(=O)C23CC4CC(CC(C4)C2)C3)c(C#N)c1-c1ccc(Cl)cc1,0.7,-0.2,0.4,17.1,100.5*,83.4*
O=C(COc1ccccc1)NCc1ccccc1,0.5,-2.7,-4.0,-0.9,13.2,x
